Assay results: ChEMBL document CHEMBL4196006, “Aryl thiosemicarbazones for the treatment of trypanosomatidic infections” (Eur J Med Chem, 2018)
Activity calls are given as the source filed them. The rule behind the calls is not given here.

Tests used:
[1] = Cytotoxicity against human WI38 cells assessed as growth inhibition at 10 uM after 48 hrs by CellTiter-Glo assay relative to control; values are per cent of control; conditions: WI38 cells
[2] = biological target: CYP2C9 (Homo sapiens, UniProt P11712); test: Inhibition of human microsomal CYP2C9 expressed in baculovirus infected BTI-TN-5B1-4 cells at 10 uM incubated for 30 mins by luciferase assay relative to control; type: ADME
CYP2C9, sequence (P11712 whole entry): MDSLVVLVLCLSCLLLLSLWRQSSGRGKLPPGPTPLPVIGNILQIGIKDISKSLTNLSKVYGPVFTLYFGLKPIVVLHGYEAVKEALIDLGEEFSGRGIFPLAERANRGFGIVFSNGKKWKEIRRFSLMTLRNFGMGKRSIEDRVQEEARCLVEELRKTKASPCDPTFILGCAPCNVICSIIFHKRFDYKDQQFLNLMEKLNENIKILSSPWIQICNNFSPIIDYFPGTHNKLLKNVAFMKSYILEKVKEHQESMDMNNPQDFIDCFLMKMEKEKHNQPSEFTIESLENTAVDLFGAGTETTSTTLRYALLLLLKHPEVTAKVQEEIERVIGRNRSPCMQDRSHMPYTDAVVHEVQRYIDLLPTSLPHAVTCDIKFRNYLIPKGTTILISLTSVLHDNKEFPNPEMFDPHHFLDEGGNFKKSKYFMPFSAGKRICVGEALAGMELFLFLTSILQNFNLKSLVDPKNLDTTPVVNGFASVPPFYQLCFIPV
Summary of the method: (§1)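 CYP1A2, 2C9, 2C19, 2D6 and 3A4 in microsomes from baculovirus-infected insect cells, each with a P450-Glo luminogenic substrate. Inhibition read as loss of light; single-point at 10 μM, triplicate.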

[3] = biological target: T1, Pteridine reductase, putative (Trypanosoma brucei) (UniProt Q581W1); test: Inhibition of Trypanosoma brucei PTR1 at 50 uM using H2B as substrate in presence of NADPH by photometric analysis relative to control
T1 sequence (whole entry): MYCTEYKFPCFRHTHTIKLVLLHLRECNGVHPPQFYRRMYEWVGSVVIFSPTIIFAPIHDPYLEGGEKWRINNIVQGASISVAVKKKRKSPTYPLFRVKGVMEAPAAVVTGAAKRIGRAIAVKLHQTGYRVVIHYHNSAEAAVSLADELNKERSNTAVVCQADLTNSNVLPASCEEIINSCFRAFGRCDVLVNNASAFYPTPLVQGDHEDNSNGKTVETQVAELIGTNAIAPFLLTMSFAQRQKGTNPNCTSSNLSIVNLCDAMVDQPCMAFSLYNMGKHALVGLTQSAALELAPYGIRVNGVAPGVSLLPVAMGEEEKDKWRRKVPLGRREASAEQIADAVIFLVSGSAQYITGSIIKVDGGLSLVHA

[4] = biological target: T2, Pteridine reductase 1 (Leishmania major) (UniProt Q01782); test: Inhibition of Leishmania major PTR1 at 50 uM using H2B as substrate in presence of NADPH by photometric analysis relative to control
T2 sequence (whole entry): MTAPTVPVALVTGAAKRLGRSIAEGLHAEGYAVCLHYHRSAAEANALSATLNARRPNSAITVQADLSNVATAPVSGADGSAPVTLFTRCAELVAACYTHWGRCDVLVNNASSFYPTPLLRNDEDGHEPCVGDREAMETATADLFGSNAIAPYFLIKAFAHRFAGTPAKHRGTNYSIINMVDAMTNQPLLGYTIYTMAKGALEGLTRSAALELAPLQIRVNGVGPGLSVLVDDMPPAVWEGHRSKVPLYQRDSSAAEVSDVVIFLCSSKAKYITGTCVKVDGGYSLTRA

[5] = system: Leishmania infantum; test: Antileishmanial activity against Leishmania infantum amastigote form assessed as parasite growth inhibition at 50 uM after 72 hrs by steady-Glo reagent based assay relative to control; type: functional; conditions: read-out: GI
Summary of the method: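 Intramacrophage L. infantum amastigotes in THP-1-derived macrophages, tested at 50 μM or in dose-response. Plates held 72 h at 37 °C, 5% CO2. Medium was replaced by PBS, macrophages lysed, and parasites read by Steady-Glo luminescence. High-content imaging gave host cell number, infection ratio (infected/total cells) and parasites per infected cell. Values are means of at least two independent experiments.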

[6] = system: Trypanosoma brucei; test: Potentiation of methotrexate-induced antitrypanosomal activity against Trypanosoma brucei Lister 427 bloodstream form at 10 uM after 72 hrs by resazurin dye-based assay; type: functional
[7] = system: Trypanosoma brucei; test: Antitrypanosomal activity against Trypanosoma brucei Lister 427 bloodstream form after 72 hrs by SYBR Green assay; type: functional, organism-based; conditions: Lister 427, 72 h
[8] = system: Trypanosoma brucei; test: Antitrypanosomal activity against Trypanosoma brucei Lister 427 bloodstream form at 10 uM after 72 hrs by resazurin dye-based assay relative to control; type: functional
[9] = biological target: CYP2D6 (Homo sapiens, UniProt P10635); test: Inhibition of human microsomal CYP2D6 expressed in baculovirus infected BTI-TN-5B1-4 cells at 10 uM incubated for 30 mins by luciferase assay relative to control; type: ADME
CYP2D6, sequence (P10635 whole entry): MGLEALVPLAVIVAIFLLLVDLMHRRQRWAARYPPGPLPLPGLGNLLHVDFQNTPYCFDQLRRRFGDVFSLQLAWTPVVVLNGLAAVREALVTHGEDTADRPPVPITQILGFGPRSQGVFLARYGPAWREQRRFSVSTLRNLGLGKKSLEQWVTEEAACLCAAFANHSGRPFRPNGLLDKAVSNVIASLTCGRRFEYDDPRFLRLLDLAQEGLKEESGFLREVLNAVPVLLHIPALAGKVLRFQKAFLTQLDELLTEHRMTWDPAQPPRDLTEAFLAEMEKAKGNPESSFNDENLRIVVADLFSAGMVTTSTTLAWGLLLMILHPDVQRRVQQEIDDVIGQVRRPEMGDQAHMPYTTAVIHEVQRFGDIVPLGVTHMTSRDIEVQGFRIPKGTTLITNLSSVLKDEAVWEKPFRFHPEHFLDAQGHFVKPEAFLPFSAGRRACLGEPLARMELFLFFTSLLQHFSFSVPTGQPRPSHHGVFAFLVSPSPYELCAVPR
Summary of the method: as §1

[10] = Cytotoxicity against human U2OS cells assessed as viable cells at 50 uM after 72 hrs by MTT assay relative to control; type: cell-based; conditions: read-out: Activity
[11] = Cytotoxicity against human 786-O cells assessed as inhibition of mitochondrial viability at 10 uM after 6 hrs by CMXRos staining based assay relative to control; type: cell-based, 786-0; conditions: read-out: INH
Summary of the method: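 Mitochondrial toxicity monitored by MitoTracker Red CMXRos uptake and high-content imaging; compound at 10 μM, triplicate.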

[12] = system: Trypanosoma brucei; test: Antitrypanosomal activity against Trypanosoma brucei Lister 427 bloodstream form assessed as parasite growth inhibition at 50 uM after 72 hrs by SYBR Green assay relative to control; type: functional
[13] = Selectivity index, ratio of CC50 for human U2OS cells to EC50 for Trypanosoma cruzi amastigote form; type: toxicity; conditions: read-out: Ratio CC50/EC50
Summary of the method: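 Selectivity index = CC50 in the human host or cytotoxicity cell line divided by parasite EC50.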

[14] = system: Trypanosoma brucei; test: Potentiation of methotrexate-induced antitrypanosomal activity against Trypanosoma brucei Lister 427 bloodstream form at 10 uM after 72 hrs by resazurin dye-based assay relative to control; type: functional
[15] = biological target: CYP3A4 (Homo sapiens, UniProt P08684); test: Inhibition of human microsomal CYP3A4 expressed in baculovirus infected BTI-TN-5B1-4 cells at 10 uM incubated for 30 mins by luciferase assay relative to control; type: ADME
CYP3A4, sequence (P08684 whole entry): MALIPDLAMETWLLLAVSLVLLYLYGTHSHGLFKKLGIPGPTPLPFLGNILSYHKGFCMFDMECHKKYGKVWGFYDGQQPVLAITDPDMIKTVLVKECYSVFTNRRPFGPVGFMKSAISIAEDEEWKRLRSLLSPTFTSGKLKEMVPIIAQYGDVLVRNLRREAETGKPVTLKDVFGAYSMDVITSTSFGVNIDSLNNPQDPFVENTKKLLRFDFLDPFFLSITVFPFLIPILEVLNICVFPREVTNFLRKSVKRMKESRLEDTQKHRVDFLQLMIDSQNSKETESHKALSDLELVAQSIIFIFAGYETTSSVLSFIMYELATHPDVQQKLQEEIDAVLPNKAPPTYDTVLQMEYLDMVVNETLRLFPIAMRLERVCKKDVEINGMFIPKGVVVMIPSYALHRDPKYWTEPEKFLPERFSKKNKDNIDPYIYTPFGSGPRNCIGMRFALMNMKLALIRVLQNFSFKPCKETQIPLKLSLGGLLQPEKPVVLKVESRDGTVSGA
Summary of the method: as §1

[16] = biological target: hERG (KCNH2) (Homo sapiens, UniProt Q12809); test: Inhibition of human ERG at 10 uM incubated for 2 hrs by fluorescence polarisation assay relative to control
hERG (KCNH2), sequence (Q12809 whole entry): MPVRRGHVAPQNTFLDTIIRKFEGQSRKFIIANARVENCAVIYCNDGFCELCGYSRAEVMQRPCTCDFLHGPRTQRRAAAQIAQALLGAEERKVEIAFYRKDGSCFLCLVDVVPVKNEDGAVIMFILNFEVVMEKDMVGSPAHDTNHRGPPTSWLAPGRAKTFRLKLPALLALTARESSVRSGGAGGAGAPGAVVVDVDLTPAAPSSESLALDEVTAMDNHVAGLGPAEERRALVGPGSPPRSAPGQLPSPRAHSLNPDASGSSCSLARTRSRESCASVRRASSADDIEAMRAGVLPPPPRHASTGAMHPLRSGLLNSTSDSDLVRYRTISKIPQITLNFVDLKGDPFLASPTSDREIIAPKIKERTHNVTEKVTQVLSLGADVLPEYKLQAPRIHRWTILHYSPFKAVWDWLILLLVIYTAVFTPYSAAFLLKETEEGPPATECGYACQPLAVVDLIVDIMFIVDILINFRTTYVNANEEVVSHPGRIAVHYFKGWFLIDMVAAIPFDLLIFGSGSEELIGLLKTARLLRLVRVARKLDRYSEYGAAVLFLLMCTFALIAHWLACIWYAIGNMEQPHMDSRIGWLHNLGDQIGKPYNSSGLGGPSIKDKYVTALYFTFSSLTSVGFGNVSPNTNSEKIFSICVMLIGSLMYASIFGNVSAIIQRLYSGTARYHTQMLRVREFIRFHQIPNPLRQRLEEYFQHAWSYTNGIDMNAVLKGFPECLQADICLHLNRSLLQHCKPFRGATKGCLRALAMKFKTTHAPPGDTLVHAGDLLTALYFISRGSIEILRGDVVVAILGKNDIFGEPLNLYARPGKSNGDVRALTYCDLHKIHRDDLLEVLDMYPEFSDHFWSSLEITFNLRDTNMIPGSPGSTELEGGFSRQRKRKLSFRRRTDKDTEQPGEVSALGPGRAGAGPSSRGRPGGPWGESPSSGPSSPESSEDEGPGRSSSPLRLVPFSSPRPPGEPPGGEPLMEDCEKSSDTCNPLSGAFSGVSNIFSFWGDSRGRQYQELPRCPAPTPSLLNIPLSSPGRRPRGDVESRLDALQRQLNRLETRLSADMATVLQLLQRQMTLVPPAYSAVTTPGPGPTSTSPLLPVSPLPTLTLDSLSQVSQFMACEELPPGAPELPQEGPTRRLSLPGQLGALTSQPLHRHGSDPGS

[17] = Cytotoxicity against human THP1 cells assessed as viable cells at 100 uM after 72 hrs by MTT assay relative to control; type: cell-based, THP-1; conditions: read-out: Activity
Summary of the method: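 THP-1-derived macrophages exposed to compounds for 72 h, tested at 100 μM or in dose-response; viability read by MTT colorimetric assay.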

[18] = biological target: CYP2C19 (Homo sapiens, UniProt P33261); test: Inhibition of human microsomal CYP2C19 expressed in baculovirus infected BTI-TN-5B1-4 cells at 10 uM incubated for 30 mins by luciferase assay relative to control; type: ADME
CYP2C19, sequence (P33261 whole entry): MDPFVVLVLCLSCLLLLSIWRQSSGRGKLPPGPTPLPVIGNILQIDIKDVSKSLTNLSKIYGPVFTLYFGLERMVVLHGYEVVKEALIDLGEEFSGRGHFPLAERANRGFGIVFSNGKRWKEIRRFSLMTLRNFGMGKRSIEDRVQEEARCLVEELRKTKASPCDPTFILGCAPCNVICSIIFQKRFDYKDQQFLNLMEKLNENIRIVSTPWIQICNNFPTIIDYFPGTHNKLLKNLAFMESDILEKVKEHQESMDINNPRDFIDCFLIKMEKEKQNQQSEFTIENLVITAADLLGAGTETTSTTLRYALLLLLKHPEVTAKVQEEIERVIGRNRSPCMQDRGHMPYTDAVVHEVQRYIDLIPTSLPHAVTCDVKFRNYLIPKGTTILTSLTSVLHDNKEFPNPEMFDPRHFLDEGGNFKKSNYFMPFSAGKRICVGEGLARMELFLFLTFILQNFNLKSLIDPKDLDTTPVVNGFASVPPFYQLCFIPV
Summary of the method: as §1

[19] = biological target: Aurora kinase B (Homo sapiens, UniProt Q96GD4); test: Inhibition of recombinant full-length human aurora B kinase expressed in baculovirus system at 10 uM using MBP as substrate incubated for 45 mins by ADP-glo kinase assay; conditions: probe MBP
Aurora kinase B, sequence (Q96GD4 whole entry): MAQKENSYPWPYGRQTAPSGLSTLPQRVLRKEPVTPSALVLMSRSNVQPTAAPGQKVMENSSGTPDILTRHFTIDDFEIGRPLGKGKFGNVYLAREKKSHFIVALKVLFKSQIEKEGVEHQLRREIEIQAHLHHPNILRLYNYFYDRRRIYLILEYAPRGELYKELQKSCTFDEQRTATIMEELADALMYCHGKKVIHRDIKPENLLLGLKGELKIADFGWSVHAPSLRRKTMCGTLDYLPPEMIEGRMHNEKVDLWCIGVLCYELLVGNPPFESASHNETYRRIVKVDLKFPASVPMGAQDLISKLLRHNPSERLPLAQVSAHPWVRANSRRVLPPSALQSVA
Summary of the method: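 Aurora B activity measured as ADP formation via coupled luciferase ADP-Glo luminescence; single-point at 10 μM, triplicate.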

[20] = biological target: T3, CYP1A2 (Homo sapiens, UniProt P05177); test: Inhibition of human microsomal CYP1A2 expressed in baculovirus infected BTI-TN-5B1-4 cells at 10 uM incubated for 30 mins by luciferase assay relative to control; type: ADME
T3 sequence (P05177 whole entry): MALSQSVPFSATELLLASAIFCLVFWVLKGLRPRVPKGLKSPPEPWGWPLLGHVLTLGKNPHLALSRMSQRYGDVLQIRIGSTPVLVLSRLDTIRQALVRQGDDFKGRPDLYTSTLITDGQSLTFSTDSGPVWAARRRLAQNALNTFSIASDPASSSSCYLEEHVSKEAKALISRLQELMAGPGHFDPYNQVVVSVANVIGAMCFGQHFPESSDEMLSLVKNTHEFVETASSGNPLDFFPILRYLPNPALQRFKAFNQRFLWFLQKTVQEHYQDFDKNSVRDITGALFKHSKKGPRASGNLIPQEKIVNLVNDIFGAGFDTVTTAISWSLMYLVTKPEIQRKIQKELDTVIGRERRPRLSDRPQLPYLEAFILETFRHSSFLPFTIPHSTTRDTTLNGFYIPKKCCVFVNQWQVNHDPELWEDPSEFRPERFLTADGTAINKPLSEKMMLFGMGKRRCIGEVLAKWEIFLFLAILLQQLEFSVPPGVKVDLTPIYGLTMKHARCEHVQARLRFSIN
Summary of the method: as §1

[21] = system: Trypanosoma cruzi; test: Antitrypanosomal activity against Trypanosoma cruzi amastigote form infected in human U2OS cells assessed as parasite growth inhibition after 72 hrs; type: functional, organism-based
Summary of the method: (§2)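 U2OS monolayers grown for 24 h, then infected with tissue-derived trypomastigotes of T. cruzi Y strain. Compounds were added 24 h after infection at 50 μM (single-point) or in dose-response, with 72 h exposure. Plates were fixed, stained and analysed by high-content imaging; activity was normalized to infected and non-infected controls. Means of at least two experiments; benznidazole as reference.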

[22] = system: Trypanosoma cruzi; test: Antitrypanosomal activity against Trypanosoma cruzi amastigote form infected in human U2OS cells assessed as parasite growth inhibition at 50 uM after 72 hrs relative to control; type: functional; conditions: read-out: GI
Summary of the method: as §2

[23] = Cytotoxicity against human U2OS cells assessed as decrease in viable cells after 72 hrs by cell number count in anti-T. cruzi high content imaging assay; conditions: U2OS cells
[24] = Cytotoxicity against human A549 cells assessed as growth inhibition at 10 uM after 48 hrs by CellTiter-Glo assay relative to control; values are per cent of control; conditions: A549 cells
[25] = system: A549; test: as above; conditions: a549, 48 h, 10 µM

SMILES | cell growth (% of control) at 48 h, 10 µM [1] [%] | inhibition at 0.5 h, 10 µM [2] [%] | inhibition [3] [%] | inhibition [4] [%] | inhibition of growth at 50 µM [5] [%] | PF [6] | Activity [8] [%] | inhibition at 0.5 h, 10 µM [9] [%] | viability at 72 h, 50 µM [10] [%] | cytotoxicity at 6 h, 10 µM [11] [%] | Activity [14] [%] | inhibition at 0.5 h, 10 µM [15] [%] | inhibition at 2 h, 10 µM [16] [%] | viability at 72 h, 100 µM [17] [%] | inhibition at 0.5 h, 10 µM [18] [%] | inhibition at 0.75 h, 10 µM [19] [%] | inhibition at 0.5 h, 10 µM [20] [%] | inhibition of growth at 50 µM [22] [%] | growth inhibition (GI) [12] | cell growth (% of control) [25] [%] | further results
NC(=S)N/N=C/C=C/c1ccccc1 | 82.8 | 9.11 | 8.92 | 9.09 | 45.9 | 2.37 | 11.33 | 3.17 | 76.1 | -2.97 | 84.5 | -13.1 | 7.23 | 44.1 | -36.7 | -5.47 | 18.3 | 94.6 | – | – | EC50 [7]: 16.9 µM; inhibition of growth at 50 µM ([12]; Lister 427, 72 h, read-out: GI): 91.7%; selectivity ratio [13]: > 1; EC50 [21]: 1.59 µM; CC50 at 72 h [23]: > 44 µM; cell growth (% of control) at 48 h, 10 µM [24]: 129%
COc1cccc(OC)c1/C=N/NC(N)=S | 114 | -9.43 | 4.77 | 4.04 | 25.3 | 0.66 | 8.83 | 0.08 | 21.7 | -12.3 | 21.83 | -14.8 | -1.27 | 76.8 | -44.2 | -18.2 | 34.3 | 74.3 | inactive | 162.27 | –
NC(=S)N/N=C/c1ccccc1[N+](=O)[O-] | 120 | -4.92 | 14.8 | 10.6 | 30.6 | 1.13 | 1.5 | -2.93 | 20.4 | -3.98 | 29.17 | -13.9 | -1.03 | 59.7 | -40.6 | -22.8 | 61.6 | 27.4 | inactive | 158.95 | –
